Compound activity (PubChem BioAssay)
Hits are enriched below; roughly 2.8% of the tested compounds scored in any of these assays.
DENV2 CPE: DENV2-induced cell death inhibition. 350,000 compounds, 1.7% hits. DENV2-infected cells, cytopathic effect rescue, plate reader. AID 651640. CPE inhibition, % at 9.99 µM; in the data active = CPE inhibition above about 20%, passing the limit was not always enough; tested in BHK-21 cells
E-sel inducer: induces E-selectin expression in human endothelial cells. activation, % at 7.58 µM. 260,000 compounds, 0.37% hits. HUVEC E-selectin immunofluorescence imaging; normalized: neutral wells 0, TNF-alpha wells 100. AID 686992. P16581;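 active = mean E-selectin-positive cell signal at least 10% of the positive control, reached in at least 60% of replicates, without over 20% cell loss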
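Test system: HUVEC; input: 3,000 HUVEC/well; measured by: immunofluorescence imaging; read-out: % PE-positive cells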
SIRT5 block: blocks human SIRT5 desuccinylation of peptide; inhibition, % at 15 µM; Purified SirT5, succinyl-peptide AMC, trypsin-coupled fluorescence; 330,000 compounds, 1.1% hits; Q9NXA8; AID 652115; in the data active = inhibition above about 15%
Target sequence (Q9NXA8 whole entry, looked up): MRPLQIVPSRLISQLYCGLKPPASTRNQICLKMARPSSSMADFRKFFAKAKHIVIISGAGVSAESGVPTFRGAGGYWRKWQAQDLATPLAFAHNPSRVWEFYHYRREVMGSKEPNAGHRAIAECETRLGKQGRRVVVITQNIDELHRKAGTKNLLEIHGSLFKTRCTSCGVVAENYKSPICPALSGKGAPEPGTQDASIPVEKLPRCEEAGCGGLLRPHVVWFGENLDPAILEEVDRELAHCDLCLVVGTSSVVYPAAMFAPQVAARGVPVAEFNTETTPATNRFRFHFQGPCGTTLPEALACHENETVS
Each line names hits and unclear results; the compound was inactive in the other large screens.

COc1ccc(NC(=O)N2CC(=O)N3[C@@H](CO)[C@@H](c4ccc(C#CCC5CCCC5)cc4)[C@@H]3C2)cc1	none
CSc1ncnc2c1ncn2CCCN1CCN(Cc2cccc3ccccc23)CC1	none
O=C(CC1CC1)N1CC2(C1)[C@@H](c1ccccc1)[C@H](CO)N2CC1CCOCC1	none
C[C@@H]1CN([C@@H](C)CO)C(=O)c2cc(NS(=O)(=O)c3ccccc3)ccc2O[C@@H]1CN(C)Cc1ccc(-c2ccccc2)cc1	SIRT5 block 17.6
CC(Oc1ccccc1)C(=O)Nc1nnc(S(=O)(=O)N2CCCCC2)s1 (stereo unspecified)	none (no result: E-sel inducer)
C[C@H](CO)N1C[C@H](C)[C@@H](CN(C)S(=O)(=O)c2ccc(Cl)cc2)Oc2ccc(NC(=O)Cc3cn(C)c4ccccc34)cc2C1=O	none
O=C(C[C@H]1CC[C@@H]2[C@H](COC[C@H](O)CN2C(=O)c2ccccc2)O1)N1CCc2ccccc2C1	DENV2 CPE 28
CC(C)NC(=O)N(C)C[C@H]1OCc2cnnn2CCCC(=O)N([C@@H](C)CO)C[C@@H]1C	DENV2 CPE 45.3
Cc1cc(/C(N)=N/OC(=O)Nc2cccc(C(F)(F)F)c2)no1	E-sel inducer 67 (no result: SIRT5 block)
CCCC(=O)Nc1ccc2c(c1)C(=O)N(C)C[C@H](OC)[C@@H](C)CN(C(=O)C1CCCC1)[C@H](C)CO2	DENV2 CPE 35
CC(=O)NCc1ccc(C(=O)CCl)cc1	none
COc1ccc(CN(C)C[C@H]2Oc3ccc(NS(=O)(=O)c4ccccc4)cc3C(=O)N([C@H](C)CO)C[C@H]2C)cc1	none
COc1ccc(C(=O)c2[nH]c(N)c(C(=O)NCCc3c[nH]c4ccccc34)c2-c2c(F)cccc2Cl)cc1	DENV2 CPE 67
COc1cc2c(cc1OC)CN1CCc3cc(OC)c(OC)cc3C1C2 (stereo unspecified)	SIRT5 block 22.6 (no result: E-sel inducer)
N#CC[C@H](c1ccccc1)N1CCN(Cc2ccccc2)CCC1=O	DENV2 CPE 60.1 (no result: E-sel inducer, SIRT5 block)
COc1ccc2c3c(n(C)c2c1)[C@H](CO)N(C(C)=O)CC31CCN(C(=O)C2CC2)CC1	none
C[C@@H]1CN([C@@H](C)CO)C(=O)c2cc(NC(=O)Cc3cn(C)c4ccccc34)ccc2O[C@H]1CN(C)Cc1ccc(C(=O)Nc2ccccc2N)cc1	SIRT5 block 17
COc1ccc(NC(=O)N(C)C[C@H]2Oc3ccc(NC(=O)CCN4CCOCC4)cc3CC(=O)N([C@H](C)CO)C[C@@H]2C)cc1	none (no result: E-sel inducer)
c1ccc(C[C@H]2CN=C(Nc3ccccc3)N2CC2CCCCC2)cc1	none
Cc1ccc(S(=O)(=O)N(C)C[C@@H]2OCCCC[C@@H](C)Oc3ccc(NC(=O)CCCN(C)C)cc3C(=O)N([C@H](C)CO)C[C@@H]2C)cc1	none (no result: E-sel inducer)
CC(C)(C)OC(=O)N1CCC[C@@H]1C(=O)N1CCC[C@@H]1C(=O)NCc1ccccc1Cl	DENV2 CPE 33.5
CCOc1cccc(CN2CCC(N3CCC(C(=O)NCC4CCCO4)CC3)CC2)c1 (stereo unspecified)	SIRT5 block 20.8 (no result: E-sel inducer)
Cc1cc(C)c2sc(N(CCCN(C)C)C(=O)c3ccc(S(=O)(=O)N(C)Cc4ccccc4)cc3)nc2c1	none (no result: E-sel inducer)
COC1CCN(Cc2c(C(=O)N3C[C@@H](C)O[C@@H](C)C3)nc3ccc(Cl)cn23)CC1	none
C=CCOC(=O)C1=C[C@H](c2ccc(C(F)(F)F)cc2)[C@@H](CCCO)[C@H](OCC)O1	none
COc1ccc(COCC23N=C4SCCCN4[C@H](c4ccccc4O2)[C@H]3CO[Si](C)(C)C(C)(C)C)cc1	none (no result: E-sel inducer)
O=C(c1ccc[nH]1)N1O[C@@H]2C=C[C@H]1C2	DENV2 CPE 62 (no result: SIRT5 block)
O=C(NC1Cc2ccccc2C1)[C@H]1[C@H](CO)[C@H]2Cn3c(cccc3=O)[C@H]2N1C(=O)C1CCC1	none
O=C(CCN1CCCCC1)NCC[C@H]1CC[C@H](NC(=O)C2CCC2)[C@H](CO)O1	none
Cc1ccc(S(=O)(=O)Nc2ccc3c(c2)C(=O)N([C@H](C)CO)C[C@H](C)[C@H](CN(C)Cc2ccc(Cl)c(Cl)c2)OCCCC[C@@H](C)O3)cc1	none (no result: E-sel inducer)
COc1ccc2c3c(n(C)c2c1)[C@H](CO)NCC31CN(Cc2ccccc2F)C1	none (no result: SIRT5 block)
CN1CCN(C2CN(Cc3cn(Cc4cccc(Cl)c4)nn3)S(=O)(=O)C2)CC1 (stereo unspecified)	none
CC1CCC(CN2C(Nc3ccccc3)=NC[C@@H]2C)CC1 (stereo partly specified)	DENV2 CPE 40.1
Cc1ccc(Sc2ncccc2C(=O)NCc2cc([N+](=O)[O-])ccc2O)cc1C	DENV2 CPE 58
C[C@@H](NC(=O)C[C@@H]1C=C[C@H](NC(=O)Nc2ccc3c(c2)OCO3)[C@@H](CO)O1)c1ccccc1	none
O=C(C[C@H]1CC[C@@H](NS(=O)(=O)c2ccc(F)cc2)[C@H](CO)O1)NCc1ccncn1	none
Cc1ccc(S(=O)(=O)NCC[C@@H]2CC[C@H](NC(=O)c3cnccn3)[C@@H](CO)O2)cc1	DENV2 CPE inconclusive
Cc1ccc(-c2cc(C(=O)N3CC4(C)CC3CC(C)(C)C4)no2)cc1 (stereo unspecified)	none
CC(C)NC(=O)N(C)C[C@H]1Oc2ncc(C#CC3CCCC3)cc2C(=O)N([C@@H](C)CO)C[C@H]1C	none
Cc1ccccc1N=Nc1ccc(O)c2ncccc12	none
C[C@@H]1CN([C@@H](C)CO)C(=O)c2cc(NC(=O)Nc3ccc4c(c3)OCO4)ccc2O[C@@H]1CN(C)Cc1ccc(Cl)c(Cl)c1	none
C[C@H]1CN([C@@H](C)CO)C(=O)Cc2cc(NS(=O)(=O)c3ccc(Cl)cc3)ccc2O[C@H]1CN(C)S(=O)(=O)c1ccc(Cl)cc1	none
O=C(Nc1ccccc1)N1CCCCN2[C@H](C1)[C@@H](c1ccc(Br)cc1)[C@@H]2CO	none
C[C@H]1CN([C@@H](C)CO)S(=O)(=O)c2ccc(C#CC3CCCC3)cc2O[C@@H]1CN(C)Cc1cncnc1	none (no result: DENV2 CPE, SIRT5 block)
Cc1cccc(S(=O)(=O)N2CC[C@@H]3[C@H](CO)N(C)c4ccc(-c5ccccc5F)cc4[C@@H]32)c1	none
C[C@@H]1CN([C@H](C)CO)C(=O)Cc2cc(NC(=O)Nc3ccccc3)ccc2O[C@@H]1CN(C)S(=O)(=O)c1cccs1	none
COc1ccc(C(=O)N2CCN(c3ccccc3OC)CC2)cc1	none (no result: SIRT5 block)
O=C(NCc1ccncc1)c1nc(-c2ccc(C(F)(F)F)cc2)no1	SIRT5 block 18.7 (no result: DENV2 CPE, E-sel inducer)
O=C1NN(c2ccccc2)C(=O)/C1=C\c1ccc(-c2cc([N+](=O)[O-])ccc2O)o1	SIRT5 block 17.7
CCCCNc1c(-c2ccc(-c3cccc(Cl)c3)cc2)nc2ccc(Cl)cn12	DENV2 CPE 59 (no result: SIRT5 block)
C[C@H]1CN([C@@H](C)CO)C(=O)CCCn2cc(nn2)CO[C@H]1CN(C)S(=O)(=O)c1ccc(-c2ccccc2)cc1	none
CCc1csc(N2[C@H](C#N)[C@H](c3ccc(C4=CCCC4)cc3)[C@H]2CO)n1	DENV2 CPE inconclusive
C[C@H](CO)N1C[C@H](C)[C@H](CN(C)S(=O)(=O)c2ccc(Cl)cc2)OCCCC[C@H](C)Oc2ccc(NC(=O)Cc3ccccc3)cc2C1=O	none
O=C(Nc1ccc2oc(=O)ccc2c1)c1ccc(-c2cccc(Cl)c2)o1	none
CO[C@H]1CN(C)C(=O)c2ccc(NS(=O)(=O)c3ccc(F)cc3)cc2OC[C@H](C)NC[C@@H]1C	none
N#CCCn1cc(C(=O)CN2C(=O)NC3(CCc4ccccc43)C2=O)c2ccccc21 (stereo unspecified)	DENV2 CPE 34 (no result: E-sel inducer)
